Assay results taken from ChEMBL document CHEMBL1255572, “Novel pyrimidines as acid pump antagonists (APAs)” (Bioorg Med Chem Lett, 2010).
pIC50: −log10 of the molar value. Where a name gives a salt, the structure may show the parent alone.

Legend:
[1] = Inhibition of H+/K+/ATPase
Outline: (§1)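 Ion-leaky membrane vesicles enriched in H+/K+-ATPase prepared from pig stomach. Lyophilized vesicles in 5 mM Pipes/Tris pH 6.1 preincubated 5 min with compound at various concentrations. K+-containing or K+-free buffer then added, ATP substrate added, and incubated 30 min at 37 °C. Colorimetric reagent stopped the reaction and Pi was read at 620 nm. K+-stimulated activity is the difference between with and without K+. IC50 by Litchfield–Wilcoxon.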

[2] = Inhibition of H+/K+/ATPase at 4 uM; outline: as §1

| Structure (SMILES) | pIC50 [1] | inhibition [2] [%] |
| --- | --- | --- |
| Cc1cccc2c1C(C)N(c1nc(Cc3ccc(F)cc3)nc(C)c1C)CC2 (centres undefined) | 6.15 |  |
| Cc1nc(Cc2ccc(F)cc2)nc(N2CCc3ccc(Cl)cc3C2C)c1C (centres undefined) | 5.79 |  |
| Cc1ccc2c(c1)CCN(c1nc(C(F)c3ccc(F)cc3)nc(C)c1C)C2C (centres undefined) | 5.95 |  |
| Cc1nc(Nc2ccc(F)cc2)nc(N2CCc3ccccc3C2C)c1C (centres undefined) [REVAPRAZAN HYDROCHLORIDE] | 6.46 |  |
| COc1ccc2c(c1)C(C)N(c1nc(C3(c4ccc(F)cc4)CC3)nc(C)c1C)CC2 (centres undefined) |  | 1.4 |
| Cc1ccc2c(c1)CCN(c1nc(Cc3ccc(F)cc3)nc(C)c1C)C2C (centres undefined) | 6.64 |  |
| COc1ccc2c(c1)C(C)N(c1nc(Cc3ccc(F)cc3)nc(C)c1C)CC2 (centres undefined) | 7.28 |  |
| COc1ccc2c(c1)CCN(c1nc(Cc3ccc(F)cc3)nc(C)c1C)C2C (centres undefined) | 6.77 |  |
| Cc1ccc2c(c1)CCN(c1nc(C(O)c3ccc(F)cc3)nc(C)c1C)C2C (centres undefined) | 5.82 |  |
| Cc1ccc2c(c1)CCN(c1nc(C(C)(C)c3ccc(F)cc3)nc(C)c1C)C2C (centres undefined) | 5.75 |  |
| Cc1nc(Cc2ccc(F)cc2)nc(N2CCc3ccc(F)cc3C2C)c1C (centres undefined) | 5.91 |  |
| Cc1nc(Cc2ccc(F)cc2)nc(N2CCc3cc(Cl)ccc3C2C)c1C (centres undefined) | 6.03 |  |
| COc1ccc2c(c1)C(C)N(c1nc(C(C)(C)c3ccc(F)cc3)nc(C)c1C)CC2 (centres undefined) |  | 34.2 |
| Cc1ccc2c(c1)C(C)N(c1nc(Cc3ccc(F)cc3)nc(C)c1C)CC2 (centres undefined) | 6.52 |  |
| COc1ccc2c(c1)C(C)N(c1nc(C(=O)c3ccc(F)cc3)nc(C)c1C)CC2 (centres undefined) | 5.95 |  |
| Cc1ccc2c(c1)CCN(c1nc(C3(c4ccc(F)cc4)CC3)nc(C)c1C)C2C (centres undefined) | 5.89 |  |
| Cc1nc(Cc2ccc(F)cc2)nc(N2CC(C)c3ccccc3C2C)c1C (centres undefined) | 6.21 |  |
| Cc1nc(Cc2ccc(F)cc2)nc(N2CCc3c(Cl)cccc3C2C)c1C (centres undefined) | 5.70 |  |
| Cc1ccc2c(c1)CCN(c1nc(C(=O)c3ccc(F)cc3)nc(C)c1C)C2C (centres undefined) | 5.72 |  |
